Broadly, the inhibition in vivo is the percentage by which the read-out fell short of the control.

The record followed here is ChEMBL document CHEMBL1152452, “Modifications incorporated in CpG motifs of oligodeoxynucleotides lead to antagonist activity of toll-like receptors 7 and 9” (2009).

Each structure is given as a SMILES string. The source made the active and inactive calls. The rule behind the calls is not given here.

Test [1] concerns Mus musculus. As to the kind of experiment: Immunostimulatory activity in C57BL/6 mouse assessed as inhibition of 5'-CTATCTGACGTTCTCTGT-3'-induced MCP1 production in serum at 2 mg/kg, sc administered 24 hrs prior to 5'-CTATCTGACGTTCTCTGT-3' challenge measured after 2 hrs by Luminex multiplex assay. Also on record: dose 2 mg/kg. It counts as functional, organism-based. Summed up:
(§1)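 C57BL/6 mice received 2 mg/kg ODN sc in one flank. After 24 h, the TLR9 agonist ODN was given at 0.5 mg/kg sc in the opposite flank. Blood was drawn 2 h later and serum cytokines/chemokines were quantified by Luminex multiplex assay. Percent inhibition was taken against the agonist alone. Representative of three experiments.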

Test [2] deals with Mus musculus. As to the kind of experiment: Immunostimulatory activity in C57BL/6 mouse assessed as inhibition of 5'-CTATCTGACGTTCTCTGT-3'-induced KC production in serum at 2 mg/kg, sc administered 24 hrs prior to 5'-CTATCTGACGTTCTCTGT-3' challenge measured after 2 hrs by Luminex multiplex assay. It counts as functional, organism-based. Also on record: dose 2 mg/kg. Summed up: as §1

In test [3] the test system is Splenocyte. In words: Inhibition of 5'-CTATCTGACGTTCTCTGT-3'-induced IL12 secretion in C57BL/6 mouse splenocytes after 24 hrs by sandwich ELISA. It counts as functional, cell-based. Summed up:
(§2)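 Splenocytes from 5–8-week C57BL/6 mice, 5 × 10^6 cells/mL in RPMI complete medium, were co-incubated with the TLR9 agonist ODN (1 µg/mL) plus test ODN at 1 or 4 µg/mL, or over a concentration series, at 37 °C for 24 h. Supernatant IL-12 or IL-6 was measured by sandwich ELISA. Runs were done in duplicate, with three independent experiments.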

Test [4] has as its system Mus musculus. In words: Immunostimulatory activity in C57BL/6 mouse assessed as inhibition of 5'-CTATCTGACGTTCTCTGT-3'-induced MIP-1alpha production in serum at 2 mg/kg, sc administered 24 hrs prior to 5'-CTATCTGACGTTCTCTGT-3' challenge measured after 2 hrs by Luminex multiplex assay. It counts as functional, organism-based. Further details: dose 2 mg/kg. Summed up: as §1

Test [5] concerns Mus musculus. In words: Immunostimulatory activity in C57BL/6 mouse assessed as induction of MIP-1alpha level in serum at 2 mg/kg, sc after 2 hrs by Luminex multiplex assay. It counts as functional, organism-based. Also on record: dose 2 mg/kg. Summed up:
(§3)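 Female C57BL/6 mice, 5–6 weeks old, n = 3, received a single 2 mg/kg subcutaneous ODN injection in the right flank. Blood was taken by retro-orbital bleeding 2 h later. Naive mice served as baseline. Representative of three experiments.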

In test [6] the test system is Splenocyte. As to the kind of experiment: Immunostimulatory activity in C57BL/6 mouse splenocytes assessed as induction of IL6 secretion at 2 to 10 ug/ml after 24 hrs by sandwich ELISA. It counts as functional, cell-based. Summed up: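 C57BL/6 splenocytes (mice 5–8 weeks) at 5 × 10^6 cells/mL in RPMI complete medium. ODNs dissolved in PBS were added and the cells incubated at 37 °C for 24 h. Supernatant IL-12 or IL-6 was measured by sandwich ELISA. Runs were done two or three times, in duplicate per concentration.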

The target of test [7] is T1, Toll-like receptor 9 (Mus musculus) (UniProt Q9EQU3).
T1 sequence (whole entry): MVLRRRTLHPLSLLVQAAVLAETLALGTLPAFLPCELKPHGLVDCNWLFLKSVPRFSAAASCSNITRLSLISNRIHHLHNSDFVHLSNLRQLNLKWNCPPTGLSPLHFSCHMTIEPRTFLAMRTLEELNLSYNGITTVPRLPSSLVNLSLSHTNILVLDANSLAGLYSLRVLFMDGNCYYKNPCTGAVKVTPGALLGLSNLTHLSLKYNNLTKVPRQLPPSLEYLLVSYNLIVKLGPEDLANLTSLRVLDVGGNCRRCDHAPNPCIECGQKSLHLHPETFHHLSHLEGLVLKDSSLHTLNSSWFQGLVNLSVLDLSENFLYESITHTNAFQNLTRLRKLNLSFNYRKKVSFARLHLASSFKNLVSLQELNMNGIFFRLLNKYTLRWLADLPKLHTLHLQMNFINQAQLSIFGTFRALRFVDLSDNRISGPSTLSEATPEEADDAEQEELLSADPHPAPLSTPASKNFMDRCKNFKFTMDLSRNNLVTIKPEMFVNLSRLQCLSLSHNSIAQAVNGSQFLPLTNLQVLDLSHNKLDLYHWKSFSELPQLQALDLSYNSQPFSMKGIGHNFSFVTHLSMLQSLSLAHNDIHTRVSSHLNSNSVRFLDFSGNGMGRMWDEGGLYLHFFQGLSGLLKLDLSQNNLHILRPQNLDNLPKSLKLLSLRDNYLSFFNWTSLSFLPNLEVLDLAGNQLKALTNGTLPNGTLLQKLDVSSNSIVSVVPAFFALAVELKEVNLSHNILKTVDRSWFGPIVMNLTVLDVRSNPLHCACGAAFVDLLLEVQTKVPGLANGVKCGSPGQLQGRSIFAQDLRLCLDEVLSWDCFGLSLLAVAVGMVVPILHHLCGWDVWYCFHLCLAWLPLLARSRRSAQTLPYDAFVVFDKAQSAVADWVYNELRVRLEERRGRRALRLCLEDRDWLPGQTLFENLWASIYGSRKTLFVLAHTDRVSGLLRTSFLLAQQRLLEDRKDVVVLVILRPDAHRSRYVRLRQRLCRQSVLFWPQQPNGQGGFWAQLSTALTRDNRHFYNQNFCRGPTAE
In words: Activation of mouse TLR9 expressed in HEK293 cells assessed as NF-kappaB level at 0.3 ug/mL after 18 hrs by reporter gene assay. It counts as cell-based. Summed up: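 HEK293 cells stably expressing mouse TLR9 were transiently transfected with a SEAP reporter for 6 h, then stimulated with ODN at 0.1, 0.3 or 1 μg/mL for 18 h. Reporter expression is given as fold change in NF-κB activity over medium. Representative of two independent experiments.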

The subject of test [8] is Mus musculus. As to the kind of experiment: Immunostimulatory activity in C57BL/6 mouse assessed as induction of IL10 level in serum at 2 mg/kg, sc after 2 hrs by Luminex multiplex assay. It counts as functional, organism-based. Further details: dose 2 mg/kg. Summed up: as §3
Test [9] concerns Mus musculus. In words: Immunostimulatory activity in C57BL/6 mouse assessed as induction of KC level in serum at 2 mg/kg, sc after 2 hrs by Luminex multiplex assay. It counts as functional, organism-based. Further details: dose 2 mg/kg. Summed up:
as §3

The test system of test [10] is Splenocyte. As to the kind of experiment: Inhibition of 5'-CTATCTGACGTTCTCTGT-3'-induced IL6 secretion in C57BL/6 mouse splenocytes after 24 hrs by sandwich ELISA. It counts as functional, cell-based. Summed up:
as §2
(ELISA stands for enzyme-linked immunosorbent assay.)

Test [11] deals with Mus musculus. As to the kind of experiment: Immunostimulatory activity in C57BL/6 mouse assessed as inhibition of 5'-CTATCTGACGTTCTCTGT-3'-induced IP10 production in serum at 5 mg/kg, sc administered 24 hrs prior to 5'-CTATCTGACGTTCTCTGT-3' challenge measured after 2 hrs by Luminex multiplex assay. The test is classed as functional. The note with it: C57BL/6, sc, route subcutaneous.

Test [12] deals with Mus musculus. In words: Immunostimulatory activity in C57BL/6 mouse assessed as inhibition of TLR7 agonist-induced IP10 production in serum at 5 mg/kg, sc administered 24 hrs prior to TLR7 agonist challenge measured after 2 hrs by Luminex multiplex assay. It counts as functional. The note with it: C57BL/6, sc, route subcutaneous.

For the molecule `COC1[C@H](n2cc(C)c(N)nc2=O)O[C@H](COP(=O)(S)O[C@H]2C[C@H](n3cnc4c(N)ncnc43)O[C@@H]2COP(=O)(S)O[C@H]2C[C@H](n3cnc4c(=O)[nH]c(N)nc43)O[C@@H]2COP(=O)(S)O[C@H]2C[C@H](n3cc(C)c(=O)[nH]c3=O)O[C@@H]2COP(=O)(S)O[C@H]2C[C@H](n3ccc(N)nc3=O)O[C@@H]2COP(=O)(S)O[C@H]2C[C@H](n3cc(C)c(=O)[nH]c3=O)O[C@@H]2COP(=O)(S)O[C@H]2C[C@H](n3cnc4c(N)ncnc43)O[C@@H]2COP(=O)(S)O[C@H]2C[C@H](n3cc(C)c(=O)[nH]c3=O)O[C@@H]2COP(=O)(S)O[C@H]2C[C@H](n3ccc(N)nc3=O)O[C@@H]2CO)[C@H]1OP(=O)(S)OC[C@H]1O[C@@H](n2cnc3c(=O)[nH]c(N)nc32)C[C@@H]1OP(=O)(S)OC[C@H]1O[C@@H](n2cc(C)c(=O)[nH]c2=O)C[C@@H]1OP(=O)(S)OC[C@H]1O[C@@H](n2cc(C)c(=O)[nH]c2=O)C[C@@H]1OP(=O)(S)OC[C@H]1O[C@@H](n2ccc(N)nc2=O)C[C@@H]1OP(=O)(S)OC[C@H]1O[C@@H](n2cc(C)c(=O)[nH]c2=O)C[C@@H]1OP(=O)(S)OC[C@H]1O[C@@H](n2ccc(N)nc2=O)C[C@@H]1OP(=O)(S)OC[C@H]1O[C@@H](n2cc(C)c(=O)[nH]c2=O)C[C@@H]1OP(=O)(S)OC[C@H]1O[C@@H](n2cnc3c(=O)[nH]c(N)nc32)C[C@@H]1OP(=O)(S)OC[C@H]1O[C@@H](n2cc(C)c(=O)[nH]c2=O)C[C@@H]1O` (some centres not stated), the result with Mus musculus [1], with Mus musculus [2], in the test on Mus musculus [4] and in the test with Splenocyte [6] was Active. Moreover, the Activity entry with Splenocyte [3] and with Splenocyte [10] was “Dose-dependent effect” in each case. Moreover, the result (in the test on Mus musculus [5]; in test [7]; with Mus musculus [8]; in the test on Mus musculus [9]) was inactive.

On to `COC1[C@H](n2cnc3c(=O)[nH]c(N)nc32)O[C@H](COP(=O)(S)O[C@H]2C[C@H](n3cc(C)c(N)nc3=O)O[C@@H]2COP(=O)(S)O[C@H]2C[C@H](n3cnc4c(N)ncnc43)O[C@@H]2COP(=O)(S)O[C@H]2C[C@H](n3cnc4c(=O)[nH]c(N)nc43)O[C@@H]2COP(=O)(S)O[C@H]2C[C@H](n3cc(C)c(=O)[nH]c3=O)O[C@@H]2COP(=O)(S)O[C@H]2C[C@H](n3ccc(N)nc3=O)O[C@@H]2COP(=O)(S)O[C@H]2C[C@H](n3cc(C)c(=O)[nH]c3=O)O[C@@H]2COP(=O)(S)O[C@H]2C[C@H](n3cnc4c(N)ncnc43)O[C@@H]2COP(=O)(S)O[C@H]2C[C@H](n3cc(C)c(=O)[nH]c3=O)O[C@@H]2COP(=O)(S)O[C@H]2C[C@H](n3ccc(N)nc3=O)O[C@@H]2CO)[C@H]1OP(=O)(S)OC[C@H]1O[C@@H](n2cc(C)c(=O)[nH]c2=O)C[C@@H]1OP(=O)(S)OC[C@H]1O[C@@H](n2cc(C)c(=O)[nH]c2=O)C[C@@H]1OP(=O)(S)OC[C@H]1O[C@@H](n2ccc(N)nc2=O)C[C@@H]1OP(=O)(S)OC[C@H]1O[C@@H](n2cc(C)c(=O)[nH]c2=O)C[C@@H]1OP(=O)(S)OC[C@H]1O[C@@H](n2ccc(N)nc2=O)C[C@@H]1OP(=O)(S)OC[C@H]1O[C@@H](n2cc(C)c(=O)[nH]c2=O)C[C@@H]1OP(=O)(S)OC[C@H]1O[C@@H](n2cnc3c(=O)[nH]c(N)nc32)C[C@@H]1OP(=O)(S)OC[C@H]1O[C@@H](n2cc(C)c(=O)[nH]c2=O)C[C@@H]1O` (some centres not stated), for which the result in the test on Mus musculus [1], in the test on Mus musculus [2], with Mus musculus [4] and in the test on Splenocyte [6] was Active. Also, the Activity entry in the test on Splenocyte [3] and in the test with Splenocyte [10] was “Dose-dependent effect” in each case. The outcome (with Mus musculus [5]; in test [7]; in the test on Mus musculus [8]; with Mus musculus [9]) was inactive. The inhibition in vivo at 5 mg/kg in the test with Mus musculus [11] and in the test on Mus musculus [12] was 50% throughout.
